The text below walks through data of ChEMBL document CHEMBL1155144, “Cytoplasmic-membrane anchoring of a class A beta-lactamase and its capacity in manifesting antibiotic resistance” (2007).

Values after ≈ are worked out from the molar mass of the structure shown.

Common to all, as to assay type: functional
Assay [1] relates to Escherichia coli. Briefly: Antimicrobial activity against Escherichia coli JM83 harboring pACYC184-ATEM by serial dilution method. The method in brief: (§1)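 Broth serial dilution in LB medium, microtitre format; inoculum 5 x 10^5 CFU/ml; incubated with antibiotic overnight at 37°C; MIC read after overnight growth.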
Assay [2] relates to Escherichia coli. As to the kind of experiment: Antimicrobial activity against Escherichia coli JM83 by serial dilution method. The method in brief:
as §1

Assay [3] concerns Escherichia coli. As to the kind of experiment: Antimicrobial activity against Escherichia coli JM83 harboring pACYC184-TEM by serial dilution method. A digest of the protocol:
as §1

For the compound `CC1(C)S[C@@H]2[C@H](NC(=O)[C@H](N)c3ccccc3)C(=O)N2[C@H]1C(=O)O` [AMPICILLIN], the MIC (as a rule, the lowest concentration found to suppress growth) in assay [1] is 4000 µg/mL (≈ 11400 µM); in assay [2], 4 µg/mL (≈ 11.4 µM); in assay [3], 4000 µg/mL (≈ 11400 µM).
With `Cc1onc(-c2ccccc2)c1C(=O)N[C@@H]1C(=O)N2[C@@H]1SC(C)(C)[C@@H]2C(=O)O` [OXACILLIN], the MIC in assay [1] turned out to be 8000 µg/mL (≈ 19900 µM); in assay [2] it was 2 µg/mL (≈ 4.98 µM); in assay [3] it was 64 µg/mL (≈ 159 µM).
Consider `O=C(Cc1cccs1)N[C@@H]1C(=O)N2C(C(=O)[O-])=C(C[n+]3ccccc3)CS[C@H]12` [CEPHALORIDINE], for which the MIC in assay [1] is 32 µg/mL (≈ 77 µM); in assay [2], 2 µg/mL (≈ 4.81 µM); in assay [3], 32 µg/mL (≈ 77 µM).
As for `CC(C)(O/N=C(\C(=O)N[C@@H]1C(=O)N2C(C(=O)[O-])=C(C[n+]3ccccc3)CS[C@H]12)c1csc(N)n1)C(=O)O` [CEFTAZIDIME], the minimum inhibitory concentration (MIC) in assay [1], in assay [2] and in assay [3] was 0.3 µg/mL (≈ 0.549 µM) each time.
Turning to `CC(=O)OCC1=C(C(=O)O)N2C(=O)[C@@H](NC(=O)Cc3cccs3)[C@H]2SC1` [CEPHALOTHIN], the results for the MIC in assay [1], in assay [2] and in assay [3] were 64 µg/mL (≈ 161 µM), 4 µg/mL (≈ 10.1 µM) and 64 µg/mL (≈ 161 µM), respectively.
